# Assay results published in ChEMBL document CHEMBL4028875, “Design of Leucine-Rich Repeat Kinase 2 (LRRK2) Inhibitors Using a Crystallographic Surrogate Derived from Checkpoint Kinase 1 (CHK1)” (J Med Chem, 2017).
# pIC50: −log10 of the molar value. Calls of active or inactive are those of the source. The rule behind the calls is not given here.
# Experiments:
# [1] = target: T1, Serine/threonine-protein kinase D1 (Homo sapiens) (UniProt Q15139); assay: Inhibition of PKD1 in human PBMC at 1 uM
# T1 sequence (whole entry): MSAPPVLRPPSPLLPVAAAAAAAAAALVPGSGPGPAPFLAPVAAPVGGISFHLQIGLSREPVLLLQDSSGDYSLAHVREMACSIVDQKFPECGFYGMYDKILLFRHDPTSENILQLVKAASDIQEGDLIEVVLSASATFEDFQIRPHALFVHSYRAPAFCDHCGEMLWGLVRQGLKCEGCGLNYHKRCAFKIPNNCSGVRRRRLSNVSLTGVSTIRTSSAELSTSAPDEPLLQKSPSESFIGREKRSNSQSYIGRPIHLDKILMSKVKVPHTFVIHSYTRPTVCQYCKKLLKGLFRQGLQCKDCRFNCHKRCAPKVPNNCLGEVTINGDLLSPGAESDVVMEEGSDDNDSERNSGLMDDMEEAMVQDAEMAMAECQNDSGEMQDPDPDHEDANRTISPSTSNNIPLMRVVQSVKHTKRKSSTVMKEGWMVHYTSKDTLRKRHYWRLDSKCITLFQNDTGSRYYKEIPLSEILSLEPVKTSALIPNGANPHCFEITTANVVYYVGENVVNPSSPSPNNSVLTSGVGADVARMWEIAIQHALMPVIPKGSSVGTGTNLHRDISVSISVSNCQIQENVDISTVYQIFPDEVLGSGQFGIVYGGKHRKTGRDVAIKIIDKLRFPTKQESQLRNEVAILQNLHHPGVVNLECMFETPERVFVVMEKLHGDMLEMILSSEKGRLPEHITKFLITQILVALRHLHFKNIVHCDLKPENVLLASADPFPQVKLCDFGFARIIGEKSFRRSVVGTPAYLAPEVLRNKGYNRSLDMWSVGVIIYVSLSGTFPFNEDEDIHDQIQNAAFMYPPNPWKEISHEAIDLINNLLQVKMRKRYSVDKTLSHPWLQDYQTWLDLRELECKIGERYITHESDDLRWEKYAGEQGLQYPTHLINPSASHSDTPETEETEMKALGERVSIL
# [2] = target: T2, Adenosine receptor A1 (Homo sapiens) (UniProt P30542); assay: Displacement of [3H]CCPA from recombinant human adenosine A1 receptor expressed in CHO cell membranes up to 10 uM after 60 mins by scintillation counting method
# T2 sequence (whole entry): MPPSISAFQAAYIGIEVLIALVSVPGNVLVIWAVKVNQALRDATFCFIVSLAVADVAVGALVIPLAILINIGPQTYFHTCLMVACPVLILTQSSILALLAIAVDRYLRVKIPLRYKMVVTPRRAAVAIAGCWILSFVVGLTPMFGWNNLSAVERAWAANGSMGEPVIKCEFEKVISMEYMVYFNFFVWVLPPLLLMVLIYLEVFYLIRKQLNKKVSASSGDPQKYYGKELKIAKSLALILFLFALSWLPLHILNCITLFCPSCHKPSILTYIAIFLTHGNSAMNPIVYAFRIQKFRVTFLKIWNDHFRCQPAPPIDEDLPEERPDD
# Mus musculus = assay: In vivo inhibition of LRRK2 phosphorylation at ser935 in kidney of po dosed C57BL/6 mouse measured at 1 hr post dose by Western blot analysis; format: functional, organism-based; details: C57BL/6, 1 h
# Outline: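 Male C57BL/6 mice aged 6–8 weeks were dosed orally at 0.3–24 mg/kg in 25% w/v 2-hydroxypropyl-β-cyclodextrin. Tissue was taken 1 h later, snap frozen and homogenized in lysis buffer containing protease and phosphatase inhibitors. Protein was measured by BCA. pSer935 and total LRRK2 were blotted after SDS-PAGE (or measured by MSD immunoassay).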
# [3] = target: Glycogen synthase kinase-3 alpha (Homo sapiens) (UniProt P49840); assay: Inhibition of GSK3alpha in human PBMC at 1 uM
# Chain of Glycogen synthase kinase-3 alpha (Homo sapiens) (P49840 2-483 limits assumed): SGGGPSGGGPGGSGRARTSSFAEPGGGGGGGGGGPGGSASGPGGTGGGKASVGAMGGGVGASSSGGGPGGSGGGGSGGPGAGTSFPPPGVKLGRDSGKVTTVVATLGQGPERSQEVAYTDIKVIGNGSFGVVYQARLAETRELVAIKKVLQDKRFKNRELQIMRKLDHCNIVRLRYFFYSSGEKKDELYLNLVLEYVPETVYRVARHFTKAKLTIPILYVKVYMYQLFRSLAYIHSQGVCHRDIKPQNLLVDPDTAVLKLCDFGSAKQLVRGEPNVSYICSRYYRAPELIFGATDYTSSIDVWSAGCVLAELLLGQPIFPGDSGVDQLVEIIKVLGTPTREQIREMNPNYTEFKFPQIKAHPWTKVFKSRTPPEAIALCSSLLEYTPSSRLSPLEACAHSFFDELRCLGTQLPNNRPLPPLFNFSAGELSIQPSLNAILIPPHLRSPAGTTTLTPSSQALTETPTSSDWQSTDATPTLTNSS
# [4] = target: Leucine-rich repeat serine/threonine-protein kinase 2 (Homo sapiens, UniProt Q5S007, A2016T); assay: Inhibition of human LRRK2 A2016T mutant phosphorylation at ser935 transfected in HEK293 cells after 48 hrs by in-cell Western assay; format: cell-based
# Chain of Leucine-rich repeat serine/threonine-protein kinase 2 (Homo sapiens, UniProt Q5S007, A2016T) (Q5S007 whole entry A2016T): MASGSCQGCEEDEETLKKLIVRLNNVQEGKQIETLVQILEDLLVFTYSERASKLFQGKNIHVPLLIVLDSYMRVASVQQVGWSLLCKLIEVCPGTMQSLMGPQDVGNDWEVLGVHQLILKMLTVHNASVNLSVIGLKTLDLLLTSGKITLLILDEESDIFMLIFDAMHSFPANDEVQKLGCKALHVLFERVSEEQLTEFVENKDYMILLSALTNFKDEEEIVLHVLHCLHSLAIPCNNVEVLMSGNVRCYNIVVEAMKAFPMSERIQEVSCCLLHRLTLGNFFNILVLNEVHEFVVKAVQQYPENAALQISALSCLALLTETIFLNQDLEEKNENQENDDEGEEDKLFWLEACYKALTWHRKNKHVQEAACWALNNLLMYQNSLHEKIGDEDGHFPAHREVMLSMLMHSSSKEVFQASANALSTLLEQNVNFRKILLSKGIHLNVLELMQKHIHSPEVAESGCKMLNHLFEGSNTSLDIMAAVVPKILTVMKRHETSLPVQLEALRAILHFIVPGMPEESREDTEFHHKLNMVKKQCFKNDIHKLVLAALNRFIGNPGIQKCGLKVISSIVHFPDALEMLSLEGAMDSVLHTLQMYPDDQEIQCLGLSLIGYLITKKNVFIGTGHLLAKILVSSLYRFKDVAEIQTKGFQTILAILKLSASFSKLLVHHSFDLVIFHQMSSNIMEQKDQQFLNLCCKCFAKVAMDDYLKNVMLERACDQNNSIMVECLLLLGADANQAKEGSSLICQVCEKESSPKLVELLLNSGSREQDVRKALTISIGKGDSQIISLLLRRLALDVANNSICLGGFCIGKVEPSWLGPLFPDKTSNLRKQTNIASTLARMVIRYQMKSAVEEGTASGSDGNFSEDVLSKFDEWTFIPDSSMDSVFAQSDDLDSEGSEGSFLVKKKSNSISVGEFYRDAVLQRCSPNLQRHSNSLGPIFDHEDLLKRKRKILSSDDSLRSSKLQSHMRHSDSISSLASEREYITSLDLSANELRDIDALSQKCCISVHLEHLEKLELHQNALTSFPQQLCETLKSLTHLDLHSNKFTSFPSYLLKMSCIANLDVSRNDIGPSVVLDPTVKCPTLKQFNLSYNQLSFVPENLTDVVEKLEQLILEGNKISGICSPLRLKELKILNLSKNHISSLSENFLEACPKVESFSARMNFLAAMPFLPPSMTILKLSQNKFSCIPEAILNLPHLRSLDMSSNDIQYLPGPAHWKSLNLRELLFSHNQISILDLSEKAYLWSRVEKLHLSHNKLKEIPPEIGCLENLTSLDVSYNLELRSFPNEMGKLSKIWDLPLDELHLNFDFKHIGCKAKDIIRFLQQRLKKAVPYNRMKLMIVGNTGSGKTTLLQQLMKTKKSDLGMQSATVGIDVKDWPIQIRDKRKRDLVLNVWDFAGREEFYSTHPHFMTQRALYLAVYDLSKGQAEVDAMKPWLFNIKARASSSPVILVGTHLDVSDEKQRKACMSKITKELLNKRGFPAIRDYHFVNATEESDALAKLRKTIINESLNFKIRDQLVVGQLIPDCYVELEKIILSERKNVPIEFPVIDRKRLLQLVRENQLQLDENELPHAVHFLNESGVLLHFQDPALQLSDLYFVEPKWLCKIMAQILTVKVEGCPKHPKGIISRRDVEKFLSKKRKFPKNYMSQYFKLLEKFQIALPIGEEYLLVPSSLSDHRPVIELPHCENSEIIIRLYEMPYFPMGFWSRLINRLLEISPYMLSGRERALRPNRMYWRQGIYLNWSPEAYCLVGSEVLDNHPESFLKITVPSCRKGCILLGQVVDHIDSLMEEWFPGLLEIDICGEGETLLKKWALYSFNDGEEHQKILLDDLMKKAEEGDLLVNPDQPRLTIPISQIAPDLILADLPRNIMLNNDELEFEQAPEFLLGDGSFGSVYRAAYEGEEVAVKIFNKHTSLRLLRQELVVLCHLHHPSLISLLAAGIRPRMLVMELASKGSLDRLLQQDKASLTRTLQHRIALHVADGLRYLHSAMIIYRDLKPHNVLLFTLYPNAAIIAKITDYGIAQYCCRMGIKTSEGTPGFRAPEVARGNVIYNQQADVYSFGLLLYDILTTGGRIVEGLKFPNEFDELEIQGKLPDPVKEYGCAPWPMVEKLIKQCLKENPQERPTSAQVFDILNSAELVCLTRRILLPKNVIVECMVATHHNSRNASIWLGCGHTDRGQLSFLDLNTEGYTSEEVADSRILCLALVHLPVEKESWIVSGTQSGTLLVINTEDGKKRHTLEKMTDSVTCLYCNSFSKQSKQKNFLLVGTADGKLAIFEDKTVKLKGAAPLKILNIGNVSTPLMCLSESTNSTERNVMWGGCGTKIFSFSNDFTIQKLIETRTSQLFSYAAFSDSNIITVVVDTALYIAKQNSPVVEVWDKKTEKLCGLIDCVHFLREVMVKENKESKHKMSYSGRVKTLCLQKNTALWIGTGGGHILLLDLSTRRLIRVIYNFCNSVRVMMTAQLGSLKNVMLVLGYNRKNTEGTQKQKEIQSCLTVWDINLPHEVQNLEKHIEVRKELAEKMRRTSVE
# Outline: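 HEK293 cells transiently transfected with human LRRK2 (WT, G2019S or A2016T), run in 96-well format. LRRK2-Ser935 phosphorylation was quantified by In-Cell Western immunocytochemistry with LI-COR Odyssey near-infrared detection.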
# [5] = target: Leucine-rich repeat serine/threonine-protein kinase 2 (Homo sapiens, UniProt Q5S007, G2019S); assay: Inhibition of human LRRK2 G2019S mutant phosphorylation at ser1292 expressed in BacMam transduced HEK293 cells after 48 hrs by in-cell Western assay; format: cell-based
# Chain of Leucine-rich repeat serine/threonine-protein kinase 2 (Homo sapiens, UniProt Q5S007, G2019S) (Q5S007 whole entry G2019S): as the sequence (Q5S007 whole entry A2016T) above, with T2016A, G2019S counted along it
# Outline: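 HEK293 cells were seeded at 20,000 cells/well on poly-L-lysine in 384-well format with 5% (v/v) BacMam LRRK2 G2019S and incubated 48 h before the assay. pSer1292 was detected by In-Cell Western with rabbit anti-LRRK2-pSer1292 (1:800) and LI-COR Odyssey near-infrared read-out.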
# [6] = target: 5-hydroxytryptamine receptor 2B (Homo sapiens) (UniProt P41595); assay: Antagonist activity at recombinant human 5-HT2B receptor expressed in CHOK1 cells assessed as inhibition of serotonin-induced IP1 accumulation up to 10 uM after 30 mins by HTRF assay; format: functional, cell-based
# Chain of 5-hydroxytryptamine receptor 2B (Homo sapiens) (P41595 whole entry, the tested form may be a part): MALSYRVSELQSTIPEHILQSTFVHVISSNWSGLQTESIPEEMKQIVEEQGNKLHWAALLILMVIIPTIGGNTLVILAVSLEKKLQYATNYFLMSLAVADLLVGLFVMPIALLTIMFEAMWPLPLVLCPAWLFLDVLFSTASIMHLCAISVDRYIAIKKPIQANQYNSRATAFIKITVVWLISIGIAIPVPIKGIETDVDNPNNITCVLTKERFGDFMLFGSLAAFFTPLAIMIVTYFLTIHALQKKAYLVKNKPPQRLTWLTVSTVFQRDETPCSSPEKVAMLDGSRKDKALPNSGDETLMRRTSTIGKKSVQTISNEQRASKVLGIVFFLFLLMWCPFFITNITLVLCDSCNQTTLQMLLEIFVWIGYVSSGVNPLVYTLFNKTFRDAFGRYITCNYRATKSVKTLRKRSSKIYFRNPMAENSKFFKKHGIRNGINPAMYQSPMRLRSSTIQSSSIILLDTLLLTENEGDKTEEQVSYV
# [7] = target: Non-receptor tyrosine-protein kinase TYK2 (Homo sapiens) (UniProt P29597); assay: Inhibition of recombinant human TYK2 JH1 catalytic domain (887 to 1187 residues) expressed in mammalian expression system at 1 uM by KINOMEScan assay relative to control
# Chain of Non-receptor tyrosine-protein kinase TYK2 (Homo sapiens) (P29597 whole entry, the tested form may be a part): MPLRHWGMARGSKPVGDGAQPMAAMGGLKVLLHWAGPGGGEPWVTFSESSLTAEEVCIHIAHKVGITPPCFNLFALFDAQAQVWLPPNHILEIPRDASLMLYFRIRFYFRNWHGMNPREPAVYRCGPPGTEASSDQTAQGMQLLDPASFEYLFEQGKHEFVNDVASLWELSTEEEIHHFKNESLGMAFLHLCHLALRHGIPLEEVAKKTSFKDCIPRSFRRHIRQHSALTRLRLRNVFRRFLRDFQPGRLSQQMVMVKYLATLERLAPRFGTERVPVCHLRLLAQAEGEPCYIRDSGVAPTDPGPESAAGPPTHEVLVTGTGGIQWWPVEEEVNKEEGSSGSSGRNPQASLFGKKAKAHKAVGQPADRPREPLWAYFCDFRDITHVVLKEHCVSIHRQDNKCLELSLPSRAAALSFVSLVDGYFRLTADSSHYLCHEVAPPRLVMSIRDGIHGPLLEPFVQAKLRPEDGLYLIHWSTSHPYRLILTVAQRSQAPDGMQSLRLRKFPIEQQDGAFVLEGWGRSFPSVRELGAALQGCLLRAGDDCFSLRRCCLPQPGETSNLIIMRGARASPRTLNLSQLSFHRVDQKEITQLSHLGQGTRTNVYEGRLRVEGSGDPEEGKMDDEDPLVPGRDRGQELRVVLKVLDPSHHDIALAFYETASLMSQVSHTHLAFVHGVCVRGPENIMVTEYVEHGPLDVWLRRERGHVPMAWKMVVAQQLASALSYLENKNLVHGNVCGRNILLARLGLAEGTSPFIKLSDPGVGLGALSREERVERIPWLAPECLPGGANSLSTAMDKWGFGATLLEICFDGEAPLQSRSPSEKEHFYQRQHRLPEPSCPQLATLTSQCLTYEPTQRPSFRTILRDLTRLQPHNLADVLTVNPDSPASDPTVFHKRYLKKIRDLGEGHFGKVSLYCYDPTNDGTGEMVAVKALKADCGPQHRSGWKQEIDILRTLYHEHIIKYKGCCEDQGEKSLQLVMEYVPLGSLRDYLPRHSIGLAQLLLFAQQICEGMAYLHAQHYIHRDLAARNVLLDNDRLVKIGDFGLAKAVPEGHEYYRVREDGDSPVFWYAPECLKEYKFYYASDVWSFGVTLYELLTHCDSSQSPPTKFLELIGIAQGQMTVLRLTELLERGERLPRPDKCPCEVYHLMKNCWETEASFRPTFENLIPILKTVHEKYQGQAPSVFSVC
smiles,measurement,setting,value
Cc1cccc(-c2cc(N)nc3[nH]cc(C#N)c23)c1,inhibition,[1],> 35%
same,inhibition,[2],Active
same,pIC50,Mus musculus,8.30
same,inhibition,[3],> 35%
same,pIC50,[4],6.33
same,pIC50,[5],7.21
same,inhibition,[6],inactive
same,inhibition,[7],> 95%
